Test results reported in ChEMBL document CHEMBL2331350, “Conjugation to 4-aminoquinoline improves the anti-trypanosomal activity of Deferiprone-type iron chelators” (Bioorg Med Chem, 2013).
Activity calls are given as the source filed them. The calls are words filed in the database; no cut-off is given here.

What was measured:
Trypanosoma cruzi [1] = test: Antitrypanosomal activity against Trypanosoma cruzi trypomastigotes after 24 hrs by MTT assay; type: functional
Procedure, shortened: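 T. cruzi trypomastigotes counted by hemocytometer, seeded at 1 × 10⁶ per well; compounds up to 100 µM for 24 h at 37 °C, 5% CO2. Viability from MTT conversion to formazan. Benznidazole positive control; GI50 with 95% CI.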

[2] = Selectivity index, ratio of GI50 for human HL60 cells to GI50 for Leishmania infantum MHOM/BR/1972/LD promastigotes; type: toxicity, cell-based, HL-60; settings: read-out: RatioGI50
[3] = Selectivity index, ratio of GI50 for human HL60 cells to GI50 for Trypanosoma cruzi trypomastigotes; type: toxicity, cell-based, HL-60; settings: read-out: RatioGI50
[4] = Selectivity index, ratio of GI50 for human HL60 cells to GI50 for Trypanosoma brucei TC211; type: toxicity, cell-based, HL-60; settings: read-out: RatioGI50
[5] = Cytotoxicity against human HL60 cells by alamar blue assay; type: cell-based, HL-60
Procedure, shortened: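 HL-60 cells in RPMI 1640 with 2 mM L-glutamine and 16.7% FBS at 37 °C, 5% CO2, seeded at 10⁵ cells/mL. Viability with Alamar Blue read as in the T. brucei assay (570 nm, reference 630 nm); GI50.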

Leishmania infantum [6] = test: Antileishmanial activity against Leishmania infantum MHOM/BR/1972/LD promastigotes after 48 hrs by MTT assay; type: functional
Trypanosoma brucei [7] = test: Antitrypanosomal activity against Trypanosoma brucei TC211 after 24 hrs by alamar blue assay; type: functional; settings: TC211, 24 h
Procedure, shortened: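 Bloodstream T. brucei TC211 in Baltz medium with 16.7% heat-inactivated FBS, seeded at 10⁴ cells/mL with compounds in DMSO (final 0.5%; DMSO-only controls). Alamar Blue added after 24 h, then 48 h incubation; absorbance 570 nm, reference 630 nm. Melarsoprol positive control; GI50 with 95% CI.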

[8] = Lipophilicity, log P of the compound; type: physicochemical; settings: octanol/water
[9] = Selectivity index, ratio of GI50 for human K562 cells to GI50 for Plasmodium falciparum ITG2G1; type: toxicity, cell-based; settings: read-out: RatioGI50
[10] = Cytotoxicity against human K562 cells; type: cell-based
Plasmodium falciparum = test: Antimalarial activity against Plasmodium falciparum ITG2G1; type: functional
Trypanosoma cruzi [11] = test: Antitrypanosomal activity against Trypanosoma cruzi trypomastigotes after 24 hrs by MTT assay relative to Chloroquine; type: functional
Trypanosoma brucei [12] = test: Antitrypanosomal activity against Trypanosoma brucei TC211 after 24 hrs by alamar blue assay relative to Chloroquine; type: functional
Trypanosoma cruzi [13] = test: Antitrypanosomal activity against Trypanosoma cruzi trypomastigotes after 24 hrs by MTT assay relative to Deferiprone; type: functional
Trypanosoma brucei [14] = test: Antitrypanosomal activity against Trypanosoma brucei TC211 after 24 hrs by alamar blue assay relative to Deferiprone; type: functional
Leishmania infantum [15] = test: Antileishmanial activity against Leishmania infantum MHOM/BR/1972/LD intracellular amastigotes at 60 uM after 120 hrs by light microscopy
Trypanosoma brucei [16] = test: Iron cheating activity in Trypanosoma brucei bloodstream forms assessed as increase in fluorescein-labeled transferrin at 25 uM in presence of 16.7% heat inactivated FBS after 24 hrs by flow cytometry relative to untreated control; type: functional
Procedure, shortened: (§1)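 Bloodstream T. brucei (5 × 10⁵/mL) exposed 24 h in Baltz medium/16.7% heat-inactivated FBS to 50 µM chelator, 25 µM DFO or DMSO control. Washed cells then given 50 µg/mL fluorescein-transferrin in Baltz/2% BSA for 2 h, washed, fixed in 2% formaldehyde/0.05% glutaraldehyde, analysed by flow cytometry.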

[17] = Iron cheating activity assessed as pFe3+ value at pH 7.45 by spectrophotometry; type: functional
Procedure, shortened: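 Automated spectrophotometric titration at 25 °C, 0.1 M KCl, pH 2–12 in 0.1-unit steps, 5 min equilibration for stability constants, 50 mm cuvette; […], total iron 1 mM; data fitted with pHab; pFe³⁺ defined at 10⁻⁶ M metal and 10⁻⁵ M ligand.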

Trypanosoma brucei [18] = test: Antitrypanosomal activity against Trypanosoma brucei TC211 after 24 hrs in presence of FeCl3 by alamar blue assay; type: functional, organism-based
Trypanosoma brucei [19] = test: Iron cheating activity in Trypanosoma brucei bloodstream forms assessed as increase in fluorescein-labeled transferrin at 50 uM in presence of 16.7% heat inactivated FBS after 24 hrs by flow cytometry relative to untreated control; type: functional; procedure, shortened: as §1

SMILES	GI50 (Trypanosoma cruzi [1]) [µM]	GI50 [5] [µM]	GI50 (Leishmania infantum [6]) [µM]	GI50 (Trypanosoma brucei [7]) [µM]	logP [8]	selectivity ratio [9]	GI50 [10] [µM]	GI50 (Plasmodium falciparum) [µM]	further results
O=C(Cn1ccnc1[N+](=O)[O-])NCc1ccccc1 [BENZNIDAZOLE]	441								
CCCCCCCCn1ccc(=O)c(O)c1C	3	11.2	3.2	3.6					selectivity ratio [2]: 4; selectivity ratio [3]: 4; selectivity ratio [4]: 3
Nc1nc(N)nc(Nc2ccc([As]3SCC(CO)S3)cc2)n1 (configuration not stated) [MELARSOPROL]				0.0038					
CCCCCCCCCCn1ccc(=O)c(O)c1C	0.8	6.3	0.7	1.4					selectivity ratio [2]: 9; selectivity ratio [3]: 8; selectivity ratio [4]: 5
Cc1c(O)c(=O)ccn1CCNc1ccnc2cc(Cl)ccc12					1.08	26	182	7	
Cc1c(O)c(=O)ccn1CCN	> 100	111	> 100	> 100					
CCN(CC)CCCC(C)Nc1ccnc2cc(Cl)ccc12 (configuration not stated) [CHLOROQUINE]	22.2		3.7	15.6					
C[C@@H]1[C@H](O)[C@@H](C)/C=C/C=C/C=C/C=C/C=C/C=C/C=C/[C@H](O[C@@H]2O[C@H](C)[C@@H](O)[C@H](N)[C@@H]2O)C[C@@H]2O[C@](O)(C[C@@H](O)C[C@@H](O)[C@H](O)CC[C@@H](O)C[C@@H](O)CC(=O)O[C@H]1C)C[C@H](O)[C@H]2C(=O)O [AMPHOTERICIN B]			0.17						
Cc1c(O)c(=O)ccn1CCCCNc1ccnc2cc(Cl)ccc12	6.5	50.3	27.1	3.8	1.4	16	38.2	2.4	Ratio (Trypanosoma cruzi [11]): 4; Ratio (Trypanosoma brucei [12]): 4; Ratio (Trypanosoma cruzi [13]): >15; Ratio (Trypanosoma brucei [14]): >25; selectivity ratio [2]: 2; selectivity ratio [3]: 8; selectivity ratio [4]: 13; Activity (Leishmania infantum [15]): inactive
Cc1c(O)c(=O)ccn1CCCNc1ccnc2cc(Cl)ccc12					1.32				
CC(=O)N(O)CCCCCNC(=O)CCC(=O)N(O)CCCCCNC(=O)CCC(=O)N(O)CCCCCN [DEFEROXAMINE]		18.4	150	2.9			33.1	28	fold change (FC) (Trypanosoma brucei [16]): 2; Activity [17]: 26.6
Cc1cc(NCCCCn2ccc(=O)c(O)c2C)c2ccccc2n1					-0.48	23	204	9	Activity [17]: 21.1
Cc1c(O)c(=O)ccn1CCCCNc1ccnc2ccccc12	> 100	> 100	> 100	7.6	1.25	17	27.1	1.6	Activity (Trypanosoma brucei [18]): inactive; fold change (FC) (Trypanosoma brucei [19]): 1.6; selectivity ratio [4]: > 13
Cc1cc(NC(=O)CCCn2ccc(=O)c(O)c2C)c2ccccc2n1					1.28	21	128	6	
NCCCCNc1ccnc2cc(Cl)ccc12	46.3	> 100	42.4	15.8					
Cc1c(O)c(=O)ccn1C [DEFERIPRONE]	> 100	> 100	> 100	> 100				67	Activity [17]: 19.3
